The record followed here is ChEMBL document CHEMBL1140206 (J Med Chem, 2008).

Assay [1] concerns the target T1, Neuronal acetylcholine receptor; alpha3/beta4 (Rattus norvegicus, UniProt P04757+P12392). The experiment in a line: Displacement of [3H]epibatidine from rat recombinant alpha-3-beta-4 nAChR expressed in HEK293 cells. Format: cell-based. In general terms: Loss of bound radioactivity is the signal in a displacement assay; it reports binding, not function.
In assay [2] the target is Neuronal acetylcholine receptor; alpha4/beta2 (Rattus norvegicus, UniProt P09483+P12390). The experiment in a line: Displacement of [3H]epibatidine from rat recombinant alpha4beta2 nAChR expressed in HEK293 cells. Format: cell-based.
Assay [3] addresses Neuronal acetylcholine receptor; alpha4/beta4 (Rattus norvegicus, UniProt P09483+P12392). Nature of the assay: Displacement of [3H]epibatidine from rat recombinant alpha-4-beta-4 nAChR expressed in HEK293 cells. Format: cell-based.
The target in assay [4] is T1, Neuronal acetylcholine receptor; alpha3/beta4. The experiment in a line: Agonist activity at rat alpha-3-beta-4 nAChR expressed in HEK293 cells by FMP assay. Format: functional, cell-based. In outline: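 Stable HEK293 line; cells plated 16-24 h, washed, then loaded 30 min at 37 °C with FMP dye in Krebs buffer pH 7.4. Concentration-response curves used maximal responses, fitted to a Hill equation for EC50 and Rmax. Run in duplicate, at least three times.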

The target of assay [5] is Neuronal acetylcholine receptor; alpha3/beta4 (Rattus norvegicus) (UniProt P04757+P12392). The experiment in a line: Agonist activity at rat alpha-3-beta-4 nAChR expressed in HEK293 cells by FMP assay relative to acetylcholine. Format: functional, cell-based. In outline:
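Stable HEK293 line; cells plated 16-24 h, washed, then loaded 30 min at 37 °C with FMP dye in Krebs buffer pH 7.4. Fluorescence (ex 530/em 560 nm) was read before and up to 1 min after agonist addition. Concentration-response curves used maximal responses, fitted to a Hill equation for EC50 and Rmax. Run in duplicate, at least three times.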

Assay [6] concerns the target Neuronal acetylcholine receptor subunit alpha-7 (Rattus norvegicus, UniProt Q05941). The experiment in a line: Displacement of [3H]MLA from rat alpha-7 nAChR/mouse 5HT3A chimera expressed in human tsA-201 cells.
The target of assay [7] is T2, Neuronal acetylcholine receptor; alpha4/beta2 (Homo sapiens, UniProt P17787+P43681). The experiment in a line: Agonist activity at human alpha-4-beta-2 nAChR expressed in Xenopus oocytes by two-electrode voltage clamp technique. Format: functional, cell-based, Oocyte. In outline: (§1)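 Defolliculated Xenopus oocytes received 40-50 ng total cRNA of human α7, α3+β4 (1:1) or α4+β2 and were kept at 17 °C. Two-electrode clamp at -60 mV used 3 M KCl electrodes in Oocyte Ringer's pH 7.4, with 12 s agonist pulses 5 min apart at 2.5 mL/min. Peak current was normalized to saturating ACh in the same oocyte (10 mM α7; 1 mM α3β4, α4β2).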

The target in assay [8] is T3, Neuronal acetylcholine receptor; alpha3/beta4 (Homo sapiens, UniProt P30926+P32297). The experiment in a line: Agonist activity at human alpha-3-beta-4 nAChR expressed in Xenopus oocytes by two-electrode voltage clamp technique. Format: functional, cell-based, Oocyte. In outline:
as §1
For orientation: Two-electrode voltage clamp is typically applied to oocytes expressing channels or transporters.

Assay [9] concerns the target T2, Neuronal acetylcholine receptor; alpha4/beta2. Nature of the assay: Agonist activity at human alpha-4-beta-2 nAChR expressed in Xenopus oocytes by two-electrode voltage clamp technique relative to acetylcholine. The following applies: Oocyte. Format: functional, cell-based. In outline: as §1
The target in assay [10] is T3, Neuronal acetylcholine receptor; alpha3/beta4. Nature of the assay: Agonist activity at human alpha3beta4 nAChR expressed in Xenopus oocytes by two-electrode voltage clamp technique at 320 uM relative to acetylcholine. Format: functional, cell-based. The following applies: Oocyte. In outline:
as §1

Assay [11] concerns the target T4, Neuronal acetylcholine receptor subunit alpha-7 (Homo sapiens, UniProt P36544). Nature of the assay: Agonist activity at human alpha-7 nAChR expressed in Xenopus oocytes by two-electrode voltage clamp technique. Format: functional, cell-based, Oocyte. In outline: as §1
For assay [12], the target named is T4, Neuronal acetylcholine receptor subunit alpha-7. The experiment in a line: Agonist activity at human alpha-7 nAChR expressed in Xenopus oocytes by two-electrode voltage clamp technique at 320 uM relative to acetylcholine. Format: functional, cell-based. The following applies: Oocyte. In outline: as §1

T4 sequence (P36544 whole entry): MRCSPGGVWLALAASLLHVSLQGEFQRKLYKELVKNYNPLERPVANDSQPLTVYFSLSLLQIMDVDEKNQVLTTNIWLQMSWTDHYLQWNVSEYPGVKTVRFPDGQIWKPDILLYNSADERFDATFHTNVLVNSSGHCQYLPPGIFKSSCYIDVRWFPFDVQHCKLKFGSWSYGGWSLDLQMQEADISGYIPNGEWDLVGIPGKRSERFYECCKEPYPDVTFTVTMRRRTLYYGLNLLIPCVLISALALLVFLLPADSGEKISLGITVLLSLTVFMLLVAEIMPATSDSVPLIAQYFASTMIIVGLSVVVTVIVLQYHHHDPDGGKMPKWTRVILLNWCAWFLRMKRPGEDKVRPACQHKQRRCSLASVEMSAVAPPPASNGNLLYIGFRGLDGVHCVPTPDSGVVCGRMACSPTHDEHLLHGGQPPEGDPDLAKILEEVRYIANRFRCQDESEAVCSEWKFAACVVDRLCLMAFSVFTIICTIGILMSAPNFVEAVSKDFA
T3 sequence (P30926 whole entry): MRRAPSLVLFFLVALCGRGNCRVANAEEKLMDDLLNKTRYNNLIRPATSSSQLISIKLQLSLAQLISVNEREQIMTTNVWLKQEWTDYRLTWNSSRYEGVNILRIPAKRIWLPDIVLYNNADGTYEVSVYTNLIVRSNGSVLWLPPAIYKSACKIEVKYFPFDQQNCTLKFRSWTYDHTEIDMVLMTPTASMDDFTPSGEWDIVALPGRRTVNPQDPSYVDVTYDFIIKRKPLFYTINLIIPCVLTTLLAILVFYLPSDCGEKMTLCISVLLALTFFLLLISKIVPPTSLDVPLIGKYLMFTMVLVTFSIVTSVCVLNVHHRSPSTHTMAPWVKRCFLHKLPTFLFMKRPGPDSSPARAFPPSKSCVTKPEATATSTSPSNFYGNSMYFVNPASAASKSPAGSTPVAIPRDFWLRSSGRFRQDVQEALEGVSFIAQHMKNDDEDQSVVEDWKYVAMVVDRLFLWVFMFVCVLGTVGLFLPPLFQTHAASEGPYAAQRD
T3 sequence (P32297 whole entry): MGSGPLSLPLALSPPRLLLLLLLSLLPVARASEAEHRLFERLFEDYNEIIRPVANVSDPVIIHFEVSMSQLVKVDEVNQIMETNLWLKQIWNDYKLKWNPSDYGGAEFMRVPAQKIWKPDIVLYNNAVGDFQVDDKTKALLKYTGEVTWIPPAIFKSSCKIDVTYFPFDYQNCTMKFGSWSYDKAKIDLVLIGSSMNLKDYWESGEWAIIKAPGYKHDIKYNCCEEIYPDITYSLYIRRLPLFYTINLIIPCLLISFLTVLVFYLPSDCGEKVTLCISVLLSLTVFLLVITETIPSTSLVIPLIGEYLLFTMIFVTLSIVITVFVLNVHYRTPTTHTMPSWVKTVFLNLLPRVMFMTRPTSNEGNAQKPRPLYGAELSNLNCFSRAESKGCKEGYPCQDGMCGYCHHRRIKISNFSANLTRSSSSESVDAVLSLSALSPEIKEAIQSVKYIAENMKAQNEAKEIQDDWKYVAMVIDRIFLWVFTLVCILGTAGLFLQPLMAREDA
T1 sequence (P04757 whole entry): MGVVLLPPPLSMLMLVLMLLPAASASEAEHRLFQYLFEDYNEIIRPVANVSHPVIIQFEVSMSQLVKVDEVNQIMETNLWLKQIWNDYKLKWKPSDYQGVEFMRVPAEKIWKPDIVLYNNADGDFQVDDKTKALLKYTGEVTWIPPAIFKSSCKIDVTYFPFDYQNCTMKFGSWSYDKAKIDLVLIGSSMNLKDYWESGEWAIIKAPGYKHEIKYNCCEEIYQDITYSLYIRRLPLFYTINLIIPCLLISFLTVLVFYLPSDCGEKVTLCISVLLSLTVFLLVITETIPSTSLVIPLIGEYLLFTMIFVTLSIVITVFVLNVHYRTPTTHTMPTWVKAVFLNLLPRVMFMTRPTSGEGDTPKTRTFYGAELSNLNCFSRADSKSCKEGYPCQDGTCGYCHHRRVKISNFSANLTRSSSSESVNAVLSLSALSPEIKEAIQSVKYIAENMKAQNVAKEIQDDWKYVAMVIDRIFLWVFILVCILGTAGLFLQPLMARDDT
T1 sequence (P12392 whole entry): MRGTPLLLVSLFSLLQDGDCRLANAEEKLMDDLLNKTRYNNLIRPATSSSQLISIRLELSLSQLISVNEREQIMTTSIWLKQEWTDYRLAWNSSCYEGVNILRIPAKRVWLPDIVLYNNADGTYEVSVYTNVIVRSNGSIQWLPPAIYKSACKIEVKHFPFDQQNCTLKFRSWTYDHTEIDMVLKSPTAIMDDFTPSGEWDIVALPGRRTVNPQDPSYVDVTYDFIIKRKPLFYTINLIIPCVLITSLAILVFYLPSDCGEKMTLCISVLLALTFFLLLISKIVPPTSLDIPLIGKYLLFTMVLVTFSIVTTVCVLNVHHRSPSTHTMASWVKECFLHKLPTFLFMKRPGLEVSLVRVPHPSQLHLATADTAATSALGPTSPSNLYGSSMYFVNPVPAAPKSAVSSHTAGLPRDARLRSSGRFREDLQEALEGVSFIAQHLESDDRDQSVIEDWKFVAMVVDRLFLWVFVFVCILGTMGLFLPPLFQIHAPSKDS
Sequence of Neuronal acetylcholine receptor; alpha4/beta2 (Rattus norvegicus, UniProt P09483+P12390) (P09483 whole entry): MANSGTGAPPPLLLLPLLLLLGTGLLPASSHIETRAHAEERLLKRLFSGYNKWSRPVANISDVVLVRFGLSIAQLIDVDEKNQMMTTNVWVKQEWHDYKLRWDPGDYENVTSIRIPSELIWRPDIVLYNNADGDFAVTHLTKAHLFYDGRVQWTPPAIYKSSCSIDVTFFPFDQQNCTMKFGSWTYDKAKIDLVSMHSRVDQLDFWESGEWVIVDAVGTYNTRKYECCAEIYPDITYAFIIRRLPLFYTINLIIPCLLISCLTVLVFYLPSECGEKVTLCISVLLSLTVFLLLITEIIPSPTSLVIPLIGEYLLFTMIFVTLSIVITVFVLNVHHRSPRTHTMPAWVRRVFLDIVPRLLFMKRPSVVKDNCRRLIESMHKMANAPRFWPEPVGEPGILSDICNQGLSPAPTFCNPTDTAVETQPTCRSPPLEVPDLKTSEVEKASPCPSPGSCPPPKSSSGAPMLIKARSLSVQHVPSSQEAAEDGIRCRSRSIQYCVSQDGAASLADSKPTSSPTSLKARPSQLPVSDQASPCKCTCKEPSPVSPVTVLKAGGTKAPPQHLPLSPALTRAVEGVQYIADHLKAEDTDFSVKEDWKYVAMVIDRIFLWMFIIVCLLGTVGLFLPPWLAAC
Sequence of Neuronal acetylcholine receptor; alpha4/beta2 (Rattus norvegicus, UniProt P09483+P12390) (P12390 whole entry): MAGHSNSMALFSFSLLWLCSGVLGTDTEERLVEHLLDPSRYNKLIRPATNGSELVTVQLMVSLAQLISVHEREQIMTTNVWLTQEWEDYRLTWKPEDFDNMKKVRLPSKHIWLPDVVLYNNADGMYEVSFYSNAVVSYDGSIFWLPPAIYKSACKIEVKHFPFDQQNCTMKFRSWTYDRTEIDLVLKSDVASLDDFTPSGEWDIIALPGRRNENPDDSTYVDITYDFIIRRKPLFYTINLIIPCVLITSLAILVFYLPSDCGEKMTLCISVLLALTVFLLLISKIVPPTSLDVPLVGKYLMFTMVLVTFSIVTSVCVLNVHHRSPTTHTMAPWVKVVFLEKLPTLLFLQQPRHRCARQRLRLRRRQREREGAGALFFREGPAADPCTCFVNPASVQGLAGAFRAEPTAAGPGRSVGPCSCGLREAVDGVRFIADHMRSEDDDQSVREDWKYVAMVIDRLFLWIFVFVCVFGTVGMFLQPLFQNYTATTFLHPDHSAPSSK
Sequence of Neuronal acetylcholine receptor; alpha4/beta4 (P09483 whole entry): as the sequence (P09483 whole entry) above
Sequence of Neuronal acetylcholine receptor; alpha4/beta4 (P12392 whole entry): as the sequence (P12392 whole entry) above
Sequence of Neuronal acetylcholine receptor subunit alpha-7 (Rattus norvegicus, UniProt Q05941) (Q05941 23-502 limits assumed): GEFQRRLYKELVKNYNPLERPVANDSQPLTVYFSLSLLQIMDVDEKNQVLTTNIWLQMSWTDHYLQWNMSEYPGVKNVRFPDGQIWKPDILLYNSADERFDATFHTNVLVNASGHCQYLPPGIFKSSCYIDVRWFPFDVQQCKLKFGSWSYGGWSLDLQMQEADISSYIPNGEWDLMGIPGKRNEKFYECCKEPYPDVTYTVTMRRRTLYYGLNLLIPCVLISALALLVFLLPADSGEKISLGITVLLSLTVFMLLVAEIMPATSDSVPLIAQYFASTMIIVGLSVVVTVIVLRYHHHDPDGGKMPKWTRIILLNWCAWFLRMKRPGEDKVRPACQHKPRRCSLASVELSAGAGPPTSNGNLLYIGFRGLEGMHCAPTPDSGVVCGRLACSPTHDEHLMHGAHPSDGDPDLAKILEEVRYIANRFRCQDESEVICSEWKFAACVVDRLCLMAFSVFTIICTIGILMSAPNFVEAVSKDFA

Consider `CC1CN(C(=O)OCC[C@H](C)N(C)C)C1`, for which the Ki in [1] was determined as 100 µM; in [2] it was 0.057 µM; in [3], 7.1 µM.
The corresponding values for `CC1CN(C(=O)OCC[C@@H](C)N(C)C)C1` are 19 µM, 0.00091 µM and 0.18 µM.
Regarding `CC(=O)OCCC(C)N(C)C` (configuration not stated), the Ki is 4.1 µM in [1], 0.065 µM in [2], 0.37 µM in assay [3] and greater than 1000 µM in assay [6]. In assay [4] (read-out: EC50), the EC50 worked out at 23 µM. The Activity in assay [5] was found to be 97%.
With `CC(CCOC(=O)C1CCC1)N(C)C` (configuration not stated), the Ki in assay [1] is 3.5 µM; in assay [2] it was 0.1 µM; in assay [3] it was 0.46 µM; in [6], 290 µM. For the same molecule, in [4] (read-out: EC50), the EC50 was 8.5 µM. Also, the Activity in assay [5] stood at 85%.
In the case of `CC(CCOC(=O)N1CCC1(C)C)N(C)C` (configuration not stated), the Ki in assay [1] was 25 µM; in assay [4] (read-out: Ki), 0.051 µM; in [4] (read-out: pKi (converted)), 50.1 µM; in assay [2], 0.21 µM; in [3], 3.2 µM. In assay [5], this molecule came in with an Activity of 90%.
As to `CC(CCOC(=O)N1CCC1)N(C)C` (configuration not stated), the Ki in [1] was 11 µM; in assay [4] (read-out: Ki), 0.023 µM; in assay [4] (read-out: pKi (converted)), 25.1 µM; in [2], 0.0051 µM; in assay [3], 0.19 µM. Besides, the EC50 is 7.1 µM in assay [7], greater than 320 µM in assay [8] (read-out: EC50) and greater than 316 µM in assay [8] (read-out: pEC50 (converted)). Moreover, the Activity in assay [9] is 66%; in [5], 106%; in [10], 23%.
As for `CC(CCOC(=O)N1CCCCC1)N(C)C` (configuration not stated), the Ki in assay [1] worked out at 2.6 µM; in assay [2], 0.091 µM; in assay [3], 0.35 µM.
Turning to `CC(CCOC(=O)C1CC1)N(C)C` (configuration not stated), the Ki in assay [1] stood at 4.2 µM; in assay [2], 0.0038 µM; in [3], 0.26 µM; in assay [6], 280 µM. The EC50 in assay [4] (read-out: pEC50 (converted)) was 7.94 µM. The Activity in assay [5] came to 105%.
With `CC(CCOC(=O)N1CCCC1)N(C)C` (configuration not stated), the Ki in assay [1] worked out at 25 µM; in [2] it was 0.21 µM; in assay [3], 2.2 µM.
On to `CC(CCOC(=O)c1ccccc1)N(C)C` (configuration not stated), for which the Ki in assay [1] stood at 100 µM; in assay [2], 0.32 µM; in assay [3], 10 µM; in assay [6] it was 190 µM.
As for `CC(CCOC(=O)N1CC(F)(F)C1)N(C)C` (configuration not stated), the Ki in [2] was found to be 0.058 µM; in assay [3], 1.6 µM. The Activity in assay [5] came out at 75%.
`CC(CCOC(=O)N1CC(C)(C)C1)N(C)C` (configuration not stated): the Ki in assay [1] is 300 µM; in assay [4] (read-out: Ki), 0.3 µM; in assay [4] (read-out: pKi (converted)), 316 µM; in [2] it was 0.058 µM; in assay [3], 0.72 µM. In addition, the Activity in assay [5] was determined as 43%.
For the molecule `CC(CCOC(=O)N1CCC1C)N(C)C` (configuration not stated), the Ki in assay [1] is 2.5 µM; in [4] (read-out: Ki), 0.0054 µM; in assay [4] (read-out: pKi (converted)), 5.01 µM; in [2], 0.015 µM; in assay [3], 0.23 µM; in assay [6] it was greater than 1000 µM. Moreover, the Activity in [5] is 89%.
As for `CC1CN(C(=O)OCCC(C)N(C)C)C1` (configuration not stated), the Ki is 23 µM in assay [1]; 0.048 µM in [4] (read-out: Ki); 50.1 µM in assay [4] (read-out: pKi (converted)); 0.0021 µM in [2]; 0.26 µM in assay [3]; greater than 1000 µM in [6]. Also, the EC50 is 85 µM in [7]; greater than 320 µM in assay [11] (read-out: EC50); greater than 316 µM in assay [11] (read-out: pEC50 (converted)); greater than 320 µM in [8] (read-out: EC50); greater than 316 µM in [8] (read-out: pEC50 (converted)). In addition, the Activity in assay [9] came to 9.5%; in [5], 91%; in assay [12], 0.9%; in assay [10], 12%.
Regarding `CC(C)C(=O)OCCC(C)N(C)C` (configuration not stated), the Ki in assay [1] was 8.5 µM; in assay [2], 0.03 µM; in [3], 0.76 µM; in [6] it was greater than 1000 µM. The EC50 in assay [4] (read-out: EC50) is 24 µM. In [5], this molecule came in with an Activity of 100%.
`CC(CCOC(=O)n1cccc1)N(C)C` (configuration not stated): the Ki in [1] is 100 µM; in assay [4] (read-out: Ki) it was 0.1 µM; in assay [4] (read-out: pKi (converted)), 316 µM; in assay [2], 0.31 µM; in assay [3], 11 µM; in assay [6] it was greater than 1000 µM. The Activity in assay [5] is 27%.
`CC(CCOC(=O)N(C)C)N(C)C` (configuration not stated): the Ki was 0.42 µM in [1]; 0.0077 µM in [4] (read-out: Ki); 7.94 µM in [4] (read-out: pKi (converted)); 0.02 µM in [2]; 0.15 µM in [3]; greater than 1000 µM in assay [6]. For the same molecule, in [5], the Activity stood at 105%.
